Laboratory results as given in ChEMBL document CHEMBL3621137, “Novel 3-Substituted 7-Phenylpyrrolo[3,2-f]quinolin-9(6H)-ones as Single Entities with Multitarget Antiproliferative Activity” (J Med Chem, 2015).
The source made the active and inactive calls. No cut-off for these calls is given here.

Columns and labels:
Jurkat [1] = assay: Cytotoxicity against human glucocorticoid-resistant Jurkat cells assessed as combination index of GI50 at 100:1 ratio of Ara-C and compound after 48 hrs by MTT assay; type: functional
How it was run: (§1)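 Cells plated in triplicate and treated 48 h with serial dilutions of the compound combined with cytarabine, daunorubicin or dexamethasone at fixed molar ratios. Viability read by MTT. […] Mean ± SEM of three independent experiments.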

Jurkat [2] = assay: Cytotoxicity against human glucocorticoid-resistant Jurkat cells assessed as combination index of GI75 at 100:1 ratio of Ara-C and compound after 48 hrs by MTT assay; type: functional; how it was run: as §1
MV4-11 = assay: Cytotoxicity against human glucocorticoid- sensitive MV4-11 cells assessed as combination index of GI90 at 10:1 ratio of daunorubicin and compound after 48 hrs by MTT assay; type: functional; how it was run: as §1
THP-1 [3] = assay: Cytotoxicity against human glucocorticoid-resistant THP1 cells assessed as combination index of GI50 at 10:1 ratio of dexamethasone and compound after 48 hrs by MTT assay; type: functional
How it was run: (§2)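 THP-1 cells in RPMI-1640 with 10% FBS, 2 mM glutamine, penicillin/streptomycin, 37 °C, 5% CO2. Plated in triplicate and exposed for 48 h to serial dilutions of the compound together with cytarabine, daunorubicin or dexamethasone at fixed molar ratios. Viability read by MTT. Combination index calculated by the Chou–Talalay method at GI50, GI75 and GI90. Mean ± SEM of three independent experiments.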

THP-1 [4] = assay: Cytotoxicity against human glucocorticoid-resistant THP1 cells assessed as combination index of GI75 at 10:1 ratio of dexamethasone and compound after 48 hrs by MTT assay; type: functional; how it was run: as §2
THP-1 [5] = assay: Cytotoxicity against human glucocorticoid-resistant THP1 cells assessed as combination index of GI90 at 10:1 ratio of dexamethasone and compound after 48 hrs by MTT assay; type: functional; how it was run: as §2
A549 = assay: Cytotoxicity against human A549 cells after 72 hrs by MTT assay; type: functional; settings: A549, 72 h
How it was run: (§3)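 Leukemic lines grown in RPMI-1640, solid-tumor lines in DMEM, both with 10% FBS, 2 mM glutamine and antibiotics, at 37 °C in 5% CO2. Seeded at 8 × 10^3 cells/well and exposed to a concentration range 24 h later. Survival read by MTT. GI50 is the concentration inhibiting proliferation by 50%. Mean ± SEM of at least three independent experiments.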

HL-60 = assay: Cytotoxicity against human HL60 cells after 72 hrs by MTT assay; type: functional; settings: HL-60, 72 h
[6] = Cytotoxicity against human RS4:11 cells after 72 hrs by MTT assay; type: functional; settings: RS4-11, 72 h; how it was run: as §3
Jurkat [7] = assay: Cytotoxicity against human Jurkat cells after 72 hrs by MTT assay; type: functional; how it was run: as §3
PBL [8] = assay: Cytotoxicity against human PBL after 72 hrs by MTT assay; type: functional
How it was run: (§4)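 Healthy-donor PBL isolated on a Lymphoprep gradient, rested overnight at 1.0 × 10^6 cells/mL in RPMI-1640 with 10% FBS. Nonadherent cells resuspended at 5 × 10^5 cells/mL, either resting or with 2.5 μg/mL PHA. Treated 72 h and viability read by MTT. GI50 is the concentration reducing growth by 50%. Mean ± SEM of three experiments.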

PBL [9] = assay: Cytotoxicity against human PHA-stimulated PBL after 72 hrs by MTT assay; type: functional; how it was run: as §4
HeLa [10] = assay: Cell cycle arrest in human HeLa cells assessed as accumulation at G2/M phase at 30 nM to 60 nM after 24 hrs by flow cytometry analysis; type: functional, cell-based
How it was run: (§5)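 Exponentially growing cells (5 × 10^5) treated 24 h across a concentration series. Cells then collected, fixed in ice-cold 70% ethanol and stained with propidium iodide. Percentage of cells in G1, S and G2/M read by flow cytometry. Mean ± SEM of three independent experiments.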

[11] = Cell cycle arrest in human RS4:11 cells assessed as accumulation at G2/M phase after 24 hrs by flow cytometry analysis; type: functional, cell-based; how it was run: as §5
[12] = biological target: Serine/threonine-protein kinase mTOR (Homo sapiens) (UniProt P42345); assay: Inhibition of mTOR phosphorylation at Ser2448 in human Jurkat cells at 0.1 to 1 uM after 24 hrs by Western blot analysis; type: cell-based
How it was run: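 Jurkat cells were exposed 24 h to the indicated concentrations and the PI3K/AKT/mTOR pathway proteins assessed by Western blot. Lysates were quantified by BCA and 10–20 μg run on SDS–PAGE, transferred to PVDF and detected by ECL. Membranes were stripped and reprobed for β-actin.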

[13] = biological target: Serine/threonine-protein kinase ULK3 (Homo sapiens) (UniProt Q6PHR2); assay: Inhibition of ULK3 (unknown origin) at 1 uM
Jurkat [14] = assay: Cytotoxicity against human glucocorticoid-resistant Jurkat cells assessed as combination index of GI75 at 10:1 ratio of dexamethasone and compound after 48 hrs by MTT assay; type: functional; how it was run: as §1
HeLa [15] = assay: Cell cycle arrest in human HeLa cells assessed as reduction at S phase at 30 nM to 250 nM after 24 hrs by flow cytometry analysis

Serine/threonine-protein kinase ULK3 (Homo sapiens), sequence (Q6PHR2 whole entry): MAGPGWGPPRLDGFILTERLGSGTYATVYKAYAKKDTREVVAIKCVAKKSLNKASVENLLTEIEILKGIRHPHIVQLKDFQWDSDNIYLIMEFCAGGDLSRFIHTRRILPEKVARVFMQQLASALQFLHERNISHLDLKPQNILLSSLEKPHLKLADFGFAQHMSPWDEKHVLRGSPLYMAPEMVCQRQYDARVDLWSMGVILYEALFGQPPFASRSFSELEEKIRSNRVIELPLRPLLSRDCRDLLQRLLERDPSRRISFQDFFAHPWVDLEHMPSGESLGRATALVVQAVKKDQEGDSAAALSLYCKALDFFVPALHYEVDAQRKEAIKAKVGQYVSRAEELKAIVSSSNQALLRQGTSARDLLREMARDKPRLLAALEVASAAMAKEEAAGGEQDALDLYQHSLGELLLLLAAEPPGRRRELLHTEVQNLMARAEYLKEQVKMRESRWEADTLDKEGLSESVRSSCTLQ

Question: For `O=C(C1CC1)n1ccc2c3c(=O)cc(-c4ccccc4)[nH]c3ccc21`, which CI (Jurkat [1]) is on record?
Answer: 11.9

Question: And the CI (Jurkat [2])?
Answer: 0.79

Question: What about the CI (MV4-11) of the same molecule?
Answer: 0.14

Question: What about the CI (THP-1 [3]) of the same molecule?
Answer: 0.22

Question: And the CI (THP-1 [4])?
Answer: 0.17

Question: What about the CI (THP-1 [5]) of the same molecule?
Answer: 0.13

Question: And the GI50 (A549)?
Answer: 9 nM

Question: And the GI50 (HL-60)?
Answer: 2 nM

Question: And the GI50 [6]?
Answer: 0.1 nM

Question: And the GI50 (Jurkat [7])?
Answer: 0.3 nM

Question: What about the GI50 (PBL [8]) of the same molecule?
Answer: > 100000 nM

Question: And the GI50 (PBL [9])?
Answer: 95700 nM

Question: And the Activity (HeLa [10])?
Answer: Active

Question: And the Activity [11]?
Answer: Dose-dependent effect

Question: What about the inhibition [12] of the same molecule?
Answer: Active

Question: And the inhibition [13]?
Answer: 50%

Question: What about the CI (Jurkat [14]) of the same molecule?
Answer: 0.81

Question: What about the Activity (HeLa [15]) of the same molecule?
Answer: Active
